Compounds with a hit are over-represented: about 2.1% of the library has one in this group of screens.
RanGTP-Imp inh = inhibitors of RanGTP-importin-beta interaction, primary screen, biochemical, FRET, CFP-Ran, YFP-importin-beta, homogeneous; cell-free CFP-Ran/YFP-importin-beta FRET ratio; Ran GTPase (GTP-bound) - importin-beta complex; actives 1.1% (n = 300,000); inhibition, % (no concentration beside the values);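 active = more than half of the replicate wells show a fall in the fluorescence ratio signal beyond about 16%, limit read from the data, passing the limit was not always enough; inconclusive = exactly half of the replicate wells pass the set limit; inactive = fewer than half of replicates pass the limit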;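 also: 0% = DMSO wells and 100% = Ran loaded with GDP instead of GTP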
Runt-CBFb FRET = inhibitors of RUNX1 Runt–CBFb binding, primary screen, biochemical, FRET, Cerulean-Runt, Venus-CBFb, uHTS. Runt-related transcription factor 1 (Homo sapiens) + Core-binding factor subunit beta …. Cerulean-Runt/Venus-CBFb FRET ratio 530/480, 1 h. inhibition, % at 20 µM. actives 0.46% (n = 220,000). AID 1496, 2009;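 active = inhibition over about 50% at 20 µM in the single-dose screen, limit read from the data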;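 also: 0% = DMSO wells and 100% = excess unlabeled CBFb competitor control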
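Assay system: Cerulean-tagged RUNX1 Runt domain (FRET donor) fusion protein / Amount: 100 nM each of Venus-CBFb and Cerulean-Runt domain / Medium: Tris buffer pH 7.5 with salts and BSA / Also added: Venus-CBFb 100 nM / Schedule: 1 h complex formation plus 1 h compound treatment, room temperature / Signal: FRET fluorescence / Read-out: loss of energy transfer signal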
TbHK1 inh = Trypanosoma brucei hexokinase 1 inhibitors, primary screen, biochemical, G6PDH-coupled NADH absorbance, MLSCN library; hexokinase 1 [Trypanosoma brucei]; recombinant TbHK1, G6PDH-coupled NADH A340; inhibition, % at 10 µM; actives 0.11% (n = 220,000);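 active = inhibition of 50% or more in the single-dose primary screen; inactive = inhibition below 50%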
Runt-SMMHC FRET = inhibitors of RUNX1 Runt–CBFb-SMMHC binding, primary screen, biochemical, FRET, Cerulean-Runt, Venus-CBFb-SMMHC, uHTS. inhibition, % at 20 µM. actives 0.74% (n = 220,000). AID 1434, 2008. Cerulean-Runt/Venus-CBFb-SMMHC FRET ratio 530/480, 1 h;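 active = mean inhibition across duplicate retests at 20 µM reaching about 50%, limit read from the data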;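 also: 0% = DMSO wells and 100% = wells with excess untagged CBFb-SMMHC; inhibitors lower the FRET ratio by blocking Runt binding to CBFb-SMMHC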
p97 inhibitor = inhibitors of human p97 ATPase, primary screen, biochemical. inhibition, % at 8 µM. Transitional endoplasmic reticulum ATPase (Homo sapiens), P55072. actives 0.42% (n = 220,000). recombinant p97 ATPase, Kinase-Glo ATP luminescence, 3 h. AID 1481, 2009; in the data active = inhibition above about 15%;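 also: 0% = DMSO vehicle and 100% = wells lacking enzyme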
Hck-Nef inh = inhibitors of Nef-activated human Hck kinase, primary screen, biochemical, Z-Lyte FRET, 384-well, Hck-YEEI. Tyrosine-protein kinase HCK (Homo sapiens), P08631. Recombinant Hck-YEEI plus Nef, Z-Lyte FRET kinase assay. inhibition, % at 20 µM. actives 0.68% (n = 220,000). AID 463187, 2010;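 active = Hck-Nef kinase inhibition above about 50%, limit read from the data; inactive = inhibition below that limit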;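 also: 0% = DMSO with Hck plus Nef and 100% = Hck alone without Nef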
Target sequence (P08631 whole entry, looked up): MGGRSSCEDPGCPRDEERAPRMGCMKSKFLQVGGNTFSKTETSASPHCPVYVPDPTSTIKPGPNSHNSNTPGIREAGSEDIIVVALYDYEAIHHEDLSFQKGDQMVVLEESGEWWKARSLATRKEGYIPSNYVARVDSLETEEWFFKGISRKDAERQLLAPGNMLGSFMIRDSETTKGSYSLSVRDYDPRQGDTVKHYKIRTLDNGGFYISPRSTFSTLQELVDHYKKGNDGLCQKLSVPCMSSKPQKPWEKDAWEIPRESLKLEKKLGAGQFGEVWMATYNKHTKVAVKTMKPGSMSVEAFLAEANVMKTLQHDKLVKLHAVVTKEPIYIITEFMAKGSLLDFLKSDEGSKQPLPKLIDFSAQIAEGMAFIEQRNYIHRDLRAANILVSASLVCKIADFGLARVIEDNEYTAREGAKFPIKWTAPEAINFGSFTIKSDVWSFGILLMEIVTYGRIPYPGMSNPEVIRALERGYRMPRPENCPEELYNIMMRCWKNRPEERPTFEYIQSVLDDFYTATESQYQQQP
Numbers without * were called inactive; ? = inconclusive; / = not tested or not shown.

SMILES	RanGTP-Imp inh	Runt-CBFb FRET	TbHK1 inh	Runt-SMMHC FRET	p97 inhibitor	Hck-Nef inh
Cc1ccc(S(=O)(=O)N(CC(=O)N2CCOCC2)CC(=O)N2CCOCC2)cc1	32*	0	3	4	6	5
CCc1nnc(N/N=C/c2c(C)[nH]c3ccccc23)n1N	6	31	-17	4	4	18
Cc1cccc2cc(C#N)c(NCCNC(=O)NC3CCCCC3)nc12	3	55*	-1	75*	-5	9
N#CC1=C(N)Oc2cc3ccccc3cc2C1c1cccs1 (configuration not stated)	-2	-7	0	-10	0	-3
CC(=Nc1ccc(O)cc1)c1sc2ccccc2c1O	2	-22	-1	-98	9	4
N#Cc1sc2nc(-c3cccs3)cc(-c3ccc(F)cc3)c2c1N	-18	-35	-7	-95	2	-3
Cc1cc(=O)oc(C)c1C(=O)Nc1ccc2ncccc2c1	-1	-22	-10	59*	2	1
CCCSc1nnc(-c2c[nH]c3ccccc23)n1C	-3	2	9	2	8	2
CC(C)Cn1c(N)c(C(=O)NCCN2CCOCC2)c2nc3ccccc3nc21	94*	9	-32	95*	-2	43
COc1ccc(N2CSC3=C(C#N)C(c4cc(OC)c(OC)cc4OC)CC(=O)N3C2)c(OC)c1 (configuration not stated)	0	29	-18	38	-2	-1
CN1CCc2c(sc(NC(=O)CS(=O)(=O)c3ccccc3)c2C(N)=O)C1	139*	/	/	/	/	/
O=Cc1sc([O-])nc1-[n+]1ccc2ccccc2c1	28*	8	-9	2	6	21
O=C(NCc1ccco1)c1cc2ccccc2o1	-1	-3	1	2	1	0
CC1CN(S(=O)(=O)c2ccc(C(=O)Nc3sc4c(c3C(N)=O)CCN(C)C4)cc2)CC(C)O1 (configuration not stated)	/	0	-14	5	4	-3
CC(C)OC(=O)CC(=O)CSc1nc2c(cc1C#N)CCCCCC2	-2	50	-13	78*	4	2
CCOCCCNC(=S)N1CCCN(c2nc3c(C)c(C)ccc3cc2C#N)CC1	51*	/	0	/	-9	18
CC(C)=CCCC(C)CN1CCC(n2nccc2NC(=O)C2CCCC2)CC1 (configuration not stated)	-3	/	/	/	/	/
Nc1c(Cl)ncnc1N/N=C/c1ccccn1	/	36	42	78*	-5	2
COCCn1c(CCC(=O)O)ccc1-c1cccs1	6	31	2	55*	4	6
CC1=C(C(=O)OCC2CCCO2)C(c2ccc(C)cc2)C2=C(CC(C)(C)CC2=O)N1 (configuration not stated)	5	20	-5	56*	-3	47
CCn1cc(C2C(C(=O)Nc3cc(C)ccn3)=C(C)NC3=C2C(=O)CC(C)(C)C3)c(C)n1 (configuration not stated)	3	28	-19	69*	4	28
Oc1c(Cl)cc(Cl)cc1/C=N/Nc1ncc(Br)cn1	-2	-2	-10	-15	1	17
CCc1cc2c(CN3CCN(CC)CC3)cc(=O)oc2cc1O	115*	18	-26	61*	-5	22
N#CC(c1nc2ccccc2nc1OCCO)S(=O)(=O)c1ccccc1 (configuration not stated)	23*	-2	-7	-4	6	2
O=C(CNC(=O)c1cccs1)N/N=C/c1c(F)cccc1Cl	6	/	/	/	/	/
SMILES	RanGTP-Imp inh	Runt-CBFb FRET	TbHK1 inh	Runt-SMMHC FRET	p97 inhibitor	Hck-Nef inh
CCOc1ccc(N=c2oc3cc(O)ccc3cc2C(=O)NCC2CCCO2)cc1 (configuration not stated)	184*	121*	-16	106*	-1	35
O=C(O)c1ccc2oc(=O)c(S(=O)(=O)c3ccc(F)cc3)cc2c1	1	/	/	/	/	/
O=C(Cc1c(O)c2ccccc2[nH]c1=O)NCc1ccccc1F	4	2	54*	1	1	5
O=C(NCc1ccco1)c1cnn2c(C(F)F)cc(-c3ccccc3)nc12	32*	6	-7	21	0	4
Cc1ccc(C2NC(=O)c3c(sc4c3CCN(C)C4)N2)s1 (configuration not stated)	114*	42	-16	136*	0	1
CCCCOc1ccccc1C1C(C(=O)OC)=C(C)N(C)C(C)=C1C(=O)OC	-1	-2	-17	-4	-4	0
O=C(NNc1cc(N2CCOCC2)nc(N2CCOCC2)n1)C12CC3CC(CC(C3)C1)C2	57*	-4	-1	-1	-8	-2
OCC1(Cc2ccccc2)CCN(Cc2cnc(-c3ccc(Cl)cc3)nc2)CC1	-1	-1	-10	-1	-3	20
Cc1ccccc1Cn1cc(NC(=O)c2cc3nc(-c4ccco4)cc(C(F)(F)F)n3n2)cn1	30*	-5	-18	-86	8	4
N#CC1=C(N)Oc2cc(N)ccc2C1c1cccc(Br)c1 (configuration not stated)	55*	/	/	/	/	/
COc1ccc(CN(C)C(=O)c2ccccc2Sc2ccccc2C#N)c(OC)c1	0	/	/	/	/	/
COc1cc(C2C(C#N)=C(N)Oc3cc(O)ccc32)cc(OC)c1OC (configuration not stated)	69*	12	1	-19	1	2
O=C(O)c1ccc(Cl)c(S(=O)(=O)Nc2ccc3[nH]c(=O)[nH]c3c2)c1	22*	4	-4	-13	2	11
O=[N+]([O-])CC1(n2nc3ccccc3n2)CCCCC1	0	/	/	/	/	/
COc1ccc(CCn2c(SCC(=O)Nc3cc(C)on3)nc3ccccc3c2=O)cc1OC	-1	2	-8	6	6	8
Cc1cccc(Nc2nc(N)nc(CCl)n2)c1	1	5	1	7	11	2
Cc1cc(C)c2[nH]c(=O)c(CN(CC3CCCO3)C(=S)Nc3ccccc3)cc2c1 (configuration not stated)	-2	19	7	5	-2	2
[C-]#[N+][C@H](O[C@@H]1O[C@H](CO)[C@@H](O)[C@H](O)[C@H]1O)c1ccccc1	-4	/	/	/	/	/
O=C(O)CCC(=O)N1CCN(c2nc(-c3ccccc3)c3ccccc3n2)CC1	12	/	/	/	/	/
NN/C(=C\[N+](=O)[O-])Nc1ccc(Cl)cc1	6	0	-3	-3	2	5
O=C(Cn1nnc(-c2cccs2)n1)NCCc1ccccc1	10	0	5	-4	-1	-6
O=C(CCN1C(=O)c2ccccc2C1=O)N1CCN(Cc2ccccc2)CC1	10	1	-12	0	-2	1
COc1ccc(C2CC(c3ccccc3)=NN2c2ccc(/C=N/NC(=O)c3ccncc3)cc2)cc1 (configuration not stated)	19*	-112	-5	-248	-1	4
